Assay results reported in ChEMBL document CHEMBL4371006, “Discovery of N-[4-(Quinolin-4-yloxy)phenyl]benzenesulfonamides as Novel AXL Kinase Inhibitors” (J Med Chem, 2018).
Active and inactive are the calls of the source. No cut-off for these calls is given here.

Assays:
[1] = biological target: Epithelial discoidin domain-containing receptor 1 (Homo sapiens) (UniProt Q08345); assay: Binding affinity to DDR1 (unknown origin) at 10 uM
[2] = biological target: Epithelial discoidin domain-containing receptor 1 (Homo sapiens) (UniProt Q08345); assay: Inhibition of DDR1 (unknown origin) using biotinylated peptide as substrate at 10 uM by TR-FRET assay
[3] = biological target: Receptor-type tyrosine-protein kinase FLT3 (Homo sapiens) (UniProt P36888); assay: Inhibition of FLT3 (unknown origin) using fluorescence labeled peptide as substrate at 10 uM by IMAP assay
Summary of the method: (§1)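 IMAP fluorescence-polarization kinase assay at 10 µmol/L compound, run in triplicate by a contract lab. A fluorescently labeled substrate peptide is phosphorylated, then nanoparticles carrying trivalent metal bind the phosphopeptide and slow its rotation. Read-out is fluorescence polarization, expressed as percent inhibition.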

[4] = biological target: Proto-oncogene tyrosine-protein kinase receptor Ret (Homo sapiens) (UniProt P07949); assay: Inhibition of RET (unknown origin) using fluorescence labeled peptide as substrate at 10 uM by IMAP assay
Summary of the method: (§2)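 Kinase selectivity profiling, run by a contract lab, with the test compound at 10 µmol/L in triplicate. In the IMAP format, the kinase phosphorylates a fluorescently labelled substrate peptide in solution. A binding solution of trivalent metal-based nanoparticles is then added to capture the phosphopeptide, and the drop in rotational speed is read as fluorescence polarization. Results are given as percent inhibition of each kinase.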

[5] = biological target: Tyrosine-protein kinase CSK (Homo sapiens, UniProt P41240); assay: Inhibition of CSK (unknown origin) using fluorescence labeled peptide as substrate at 10 uM by IMAP assay; summary of the method: as §1
[6] = biological target: Serine/threonine-protein kinase B-raf (Homo sapiens) (UniProt P15056); assay: Binding affinity to BRAF (unknown origin) at 10 uM
[7] = biological target: Tyrosine-protein kinase JAK3 (Homo sapiens) (UniProt P52333); assay: Inhibition of JAK3 (unknown origin) using fluorescence labeled peptide as substrate at 10 uM by IMAP assay; summary of the method: as §2
[8] = biological target: Tyrosine-protein kinase SYK (Homo sapiens) (UniProt P43405); assay: Inhibition of SYK (unknown origin) using fluorescence labeled peptide as substrate at 10 uM by IMAP assay
[9] = biological target: Tyrosine-protein kinase JAK3 (Homo sapiens) (UniProt P52333); assay: Inhibition of JAK3 (unknown origin) using fluorescence labeled peptide as substrate at 10 uM by IMAP assay
[10] = biological target: Insulin receptor (Homo sapiens) (UniProt P06213); assay: Inhibition of INSR (unknown origin) using fluorescently-labeled peptide as substrate at 10 uM by IMAP fluorescence polarization assay
[11] = biological target: Fibroblast growth factor receptor 3 (Homo sapiens) (UniProt P22607); assay: Inhibition of FGFR3 (unknown origin) using fluorescently-labeled peptide as substrate at 10 uM by IMAP fluorescence polarization assay
[12] = biological target: Serine/threonine-protein kinase MARK2 (Homo sapiens, UniProt Q7KZI7); assay: Binding affinity to MARK2 in SILAC-labeled human MDA-MB-231 cells lysate by mass spectrometry based kinAffinity assay; type: subcellular
Summary of the method: (§3)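 Chemical proteomics: MDA-MB-231 lysate bound to matrix of immobilized broad kinase inhibitors at several densities (BC50), then competed with increasing free compound (CC50); proteins quantified by mass spectrometry, Kd via Cheng-Prusoff. Two competition formats run in parallel to check equilibrium.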

[13] = biological target: Delta(3,5)-Delta(2,4)-dienoyl-CoA isomerase, mitochondrial (Homo sapiens, UniProt Q13011); assay: Binding affinity to ECH1 in SILAC-labeled human MDA-MB-231 cells lysate by mass spectrometry based kinAffinity assay; type: subcellular; summary of the method: as §3
[14] = biological target: Mitogen-activated protein kinase kinase kinase kinase 4 (Homo sapiens, UniProt O95819); assay: Binding affinity to MAP4K4 in SILAC-labeled human MDA-MB-231 cells lysate by mass spectrometry based kinAffinity assay; type: subcellular; summary of the method: as §3
[15] = biological target: Cyclin-dependent kinase 17 (Homo sapiens, UniProt Q00537); assay: Binding affinity to PCTK2 in SILAC-labeled human MDA-MB-231 cells lysate by mass spectrometry based kinAffinity assay; type: subcellular
Summary of the method: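 MDA-MB-231 lysate applied to KinAffinity matrix of immobilized broadband kinase inhibitors at graded densities to obtain BC50 per target. Competition then run with increasing free compound to give CC50; Kd derived by Cheng-Prusoff. Two competition experiments in parallel to check equilibrium, one with lysate pre-incubated with compound before adding matrix. Quantitation by mass spectrometry.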

[16] = Toxicity in SCID/beige mouse xenografted with human MDA-MB-231 cells assessed as body weight gain at 30 mg/kg, ip bid measured 3 times per week starting at day 12; type: organism-based; details: in vivo
MDA-MB-231 [17] = assay: Antitumor activity against human MDA-MB-231 cells xenografted in mouse assessed as tumor growth inhibition at 30 mg/kg, ip bid measured 3 times per week starting at day 12; type: functional, organism-based
Summary of the method: (§4)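 Female SCID/Beige mice inoculated with 2 x 10^6 MDA-MB-231 cells in HBSS:Matrigel (1:1) into third mammary fat pad under ketamine/xylazine. Test agent 30 mg/kg ip twice daily (12 h apart) in PEG400/H2O 70:30, or paclitaxel 10 mg/kg iv three times weekly; 10 mice/group. Tumors measured three times weekly from day 12; lungs and lymph nodes excised, formalin-fixed, nodes H&E-scored (mean ± SEM).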

MDA-MB-231 [18] = assay: Antimetastatic activity against human MDA-MB-231 cells xenografted in mouse assessed as reduction in lymph node metastasis at 30 mg/kg, ip bid measured 3 times per week starting at day 12 by hematoxylin and eosin staining based assay relative to control; type: functional; parameters: scale not given: the % may be the effect or the level left; summary of the method: as §4
[19] = Apparent volume of distribution in mouse at 3 mg/kg, iv by LC/MS/MS analysis; details: in vivo, read-out: Vz
[20] = biological target: Enoyl-CoA hydratase, mitochondrial (Homo sapiens, UniProt P30084); assay: Binding affinity to ECHS1 in SILAC-labeled human MDA-MB-231 cells lysate by mass spectrometry based kinAffinity assay; type: subcellular; summary of the method: as §3
[21] = Antitumor activity against AXL expressing mouse MXT cells allografted in mouse assessed as survival time at 5 mg/kg, ip qd administered 21 consecutive days (reference value: 100%); type: functional
Summary of the method: (§5)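 MXT mammary tumour cells implanted subcutaneously and staged to about 125 mm3. Dosing then began: once daily ip for 21 consecutive days, at 5 or 15 mg/kg, alongside a vehicle group, with 7 animals per group. Survival in days was recorded for each animal and given as mean ± SD, and as T/C% against the vehicle group (vehicle = 100%).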

[22] = Antitumor activity against AXL expressing mouse MXT cells allografted in mouse assessed as survival time at 15 mg/kg, ip qd administered 21 consecutive days; type: functional; summary of the method: as §5
[23] = Toxicity in mouse allografted with AXL expressing mouse MXT cells assessed as weight loss at 15 mg/kg, ip qd administered 21 consecutive days; type: organism-based; details: in vivo
[24] = Antitumor activity against AXL expressing mouse MXT cells allografted in mouse assessed as prolongation of survival time at 5 to 15 mg/kg, ip qd administered 21 consecutive days; type: functional; details: read-out: MED; summary of the method: as §5

Serine/threonine-protein kinase MARK2, sequence (Q7KZI7 whole entry): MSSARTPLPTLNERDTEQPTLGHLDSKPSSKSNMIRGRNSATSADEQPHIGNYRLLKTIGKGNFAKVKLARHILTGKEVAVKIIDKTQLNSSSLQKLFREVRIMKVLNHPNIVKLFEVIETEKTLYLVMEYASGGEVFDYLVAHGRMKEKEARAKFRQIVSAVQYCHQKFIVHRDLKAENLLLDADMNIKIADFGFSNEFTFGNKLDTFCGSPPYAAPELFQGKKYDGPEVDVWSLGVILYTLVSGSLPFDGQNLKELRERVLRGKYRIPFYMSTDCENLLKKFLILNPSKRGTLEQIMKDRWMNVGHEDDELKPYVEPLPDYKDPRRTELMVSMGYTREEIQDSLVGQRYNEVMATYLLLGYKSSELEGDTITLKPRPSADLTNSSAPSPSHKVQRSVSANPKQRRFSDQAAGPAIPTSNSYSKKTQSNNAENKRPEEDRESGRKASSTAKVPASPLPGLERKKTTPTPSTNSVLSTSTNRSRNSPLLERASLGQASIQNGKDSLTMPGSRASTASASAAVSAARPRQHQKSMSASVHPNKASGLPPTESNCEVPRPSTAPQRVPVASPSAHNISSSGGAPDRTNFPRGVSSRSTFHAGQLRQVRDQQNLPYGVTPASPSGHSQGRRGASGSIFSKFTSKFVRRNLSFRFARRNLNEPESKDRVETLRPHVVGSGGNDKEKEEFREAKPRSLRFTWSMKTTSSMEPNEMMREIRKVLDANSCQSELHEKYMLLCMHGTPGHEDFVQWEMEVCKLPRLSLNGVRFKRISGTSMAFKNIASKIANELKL
Tyrosine-protein kinase JAK3 (Homo sapiens), sequence (P52333 whole entry): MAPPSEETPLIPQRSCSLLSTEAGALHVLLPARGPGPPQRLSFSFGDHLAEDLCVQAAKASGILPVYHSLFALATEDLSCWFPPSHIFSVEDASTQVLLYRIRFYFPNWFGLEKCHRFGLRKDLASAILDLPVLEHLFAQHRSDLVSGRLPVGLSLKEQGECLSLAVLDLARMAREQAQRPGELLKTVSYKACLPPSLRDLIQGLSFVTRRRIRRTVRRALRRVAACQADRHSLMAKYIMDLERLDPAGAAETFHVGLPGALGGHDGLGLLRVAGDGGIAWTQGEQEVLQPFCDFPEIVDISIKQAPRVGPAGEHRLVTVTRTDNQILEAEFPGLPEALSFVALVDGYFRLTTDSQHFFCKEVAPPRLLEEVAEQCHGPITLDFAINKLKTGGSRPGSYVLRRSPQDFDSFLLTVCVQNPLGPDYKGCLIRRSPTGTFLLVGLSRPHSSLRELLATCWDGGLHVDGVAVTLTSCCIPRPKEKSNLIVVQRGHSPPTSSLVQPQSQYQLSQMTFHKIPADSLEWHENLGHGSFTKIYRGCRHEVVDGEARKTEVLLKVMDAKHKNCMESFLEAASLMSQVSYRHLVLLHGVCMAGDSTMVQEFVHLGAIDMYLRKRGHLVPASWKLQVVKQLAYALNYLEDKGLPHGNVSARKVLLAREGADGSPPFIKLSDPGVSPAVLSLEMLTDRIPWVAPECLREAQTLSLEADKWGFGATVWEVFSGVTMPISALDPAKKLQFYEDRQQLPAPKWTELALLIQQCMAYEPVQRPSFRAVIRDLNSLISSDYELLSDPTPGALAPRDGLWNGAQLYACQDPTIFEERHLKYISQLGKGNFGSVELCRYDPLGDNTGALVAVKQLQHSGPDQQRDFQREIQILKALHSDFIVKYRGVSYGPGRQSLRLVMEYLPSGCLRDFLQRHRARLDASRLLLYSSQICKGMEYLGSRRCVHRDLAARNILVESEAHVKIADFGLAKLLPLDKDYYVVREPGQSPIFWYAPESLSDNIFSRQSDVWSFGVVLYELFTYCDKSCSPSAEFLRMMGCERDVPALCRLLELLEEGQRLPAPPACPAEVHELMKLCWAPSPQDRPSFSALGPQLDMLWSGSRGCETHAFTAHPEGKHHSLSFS
Epithelial discoidin domain-containing receptor 1 (Homo sapiens), sequence (Q08345 whole entry, the tested form may be a part): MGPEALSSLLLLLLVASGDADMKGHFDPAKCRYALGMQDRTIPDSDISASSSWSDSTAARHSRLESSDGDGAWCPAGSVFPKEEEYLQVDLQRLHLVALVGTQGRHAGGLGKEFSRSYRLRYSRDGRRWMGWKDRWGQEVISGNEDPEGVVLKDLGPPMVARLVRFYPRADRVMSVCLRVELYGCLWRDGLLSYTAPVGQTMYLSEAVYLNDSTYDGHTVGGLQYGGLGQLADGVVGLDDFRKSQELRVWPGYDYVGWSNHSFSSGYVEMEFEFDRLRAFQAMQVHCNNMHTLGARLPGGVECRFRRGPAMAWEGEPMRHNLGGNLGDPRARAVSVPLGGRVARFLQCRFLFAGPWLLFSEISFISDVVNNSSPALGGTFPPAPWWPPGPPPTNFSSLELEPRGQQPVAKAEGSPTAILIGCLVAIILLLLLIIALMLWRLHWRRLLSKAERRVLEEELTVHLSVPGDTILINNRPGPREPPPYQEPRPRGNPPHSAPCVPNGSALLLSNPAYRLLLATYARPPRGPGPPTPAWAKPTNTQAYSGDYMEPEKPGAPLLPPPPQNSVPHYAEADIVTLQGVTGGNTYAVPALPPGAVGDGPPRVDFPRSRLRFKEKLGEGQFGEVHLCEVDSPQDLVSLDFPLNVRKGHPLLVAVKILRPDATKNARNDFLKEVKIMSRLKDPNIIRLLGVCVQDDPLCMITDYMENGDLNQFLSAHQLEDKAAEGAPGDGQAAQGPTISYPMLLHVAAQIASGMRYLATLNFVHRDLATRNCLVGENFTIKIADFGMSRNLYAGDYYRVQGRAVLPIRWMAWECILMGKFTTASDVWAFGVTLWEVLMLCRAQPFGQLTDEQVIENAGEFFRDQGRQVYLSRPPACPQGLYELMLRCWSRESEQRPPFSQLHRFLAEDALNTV
Cyclin-dependent kinase 17, sequence (Q00537 whole entry): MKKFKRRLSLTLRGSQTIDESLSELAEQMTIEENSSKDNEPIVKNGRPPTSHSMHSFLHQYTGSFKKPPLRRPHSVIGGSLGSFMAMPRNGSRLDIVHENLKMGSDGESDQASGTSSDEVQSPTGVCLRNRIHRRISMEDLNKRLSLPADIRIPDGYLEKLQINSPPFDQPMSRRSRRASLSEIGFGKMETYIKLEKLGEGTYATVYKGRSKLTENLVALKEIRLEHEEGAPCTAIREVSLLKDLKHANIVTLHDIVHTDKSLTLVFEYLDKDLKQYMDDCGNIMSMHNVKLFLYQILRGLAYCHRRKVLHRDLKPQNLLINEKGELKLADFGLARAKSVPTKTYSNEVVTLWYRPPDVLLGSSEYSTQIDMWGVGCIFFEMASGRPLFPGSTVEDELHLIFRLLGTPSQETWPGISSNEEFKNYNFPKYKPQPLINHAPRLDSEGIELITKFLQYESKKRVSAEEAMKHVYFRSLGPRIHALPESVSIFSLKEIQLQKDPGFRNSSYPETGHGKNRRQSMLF
Insulin receptor (Homo sapiens), sequence (P06213 28-758 limits assumed): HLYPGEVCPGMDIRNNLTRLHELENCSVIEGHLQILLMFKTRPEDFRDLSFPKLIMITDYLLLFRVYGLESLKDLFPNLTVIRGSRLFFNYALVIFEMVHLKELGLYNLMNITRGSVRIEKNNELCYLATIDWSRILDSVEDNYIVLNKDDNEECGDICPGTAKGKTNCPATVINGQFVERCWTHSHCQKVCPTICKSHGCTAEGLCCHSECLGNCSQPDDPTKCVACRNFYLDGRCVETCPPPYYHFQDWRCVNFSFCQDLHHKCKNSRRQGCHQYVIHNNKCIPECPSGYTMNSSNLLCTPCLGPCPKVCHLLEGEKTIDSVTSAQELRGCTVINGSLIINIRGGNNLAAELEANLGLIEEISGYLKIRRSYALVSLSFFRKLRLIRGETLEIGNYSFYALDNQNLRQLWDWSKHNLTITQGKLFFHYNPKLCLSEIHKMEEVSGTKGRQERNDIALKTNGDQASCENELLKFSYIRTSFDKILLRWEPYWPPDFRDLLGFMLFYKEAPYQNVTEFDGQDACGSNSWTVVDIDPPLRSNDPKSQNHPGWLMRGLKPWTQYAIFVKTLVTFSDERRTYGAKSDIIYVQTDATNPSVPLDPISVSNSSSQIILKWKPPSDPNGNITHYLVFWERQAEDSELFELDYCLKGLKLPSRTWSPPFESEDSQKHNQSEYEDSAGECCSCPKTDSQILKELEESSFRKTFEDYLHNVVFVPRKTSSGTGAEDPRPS
Insulin receptor (Homo sapiens), sequence (P06213 763-1382 limits assumed): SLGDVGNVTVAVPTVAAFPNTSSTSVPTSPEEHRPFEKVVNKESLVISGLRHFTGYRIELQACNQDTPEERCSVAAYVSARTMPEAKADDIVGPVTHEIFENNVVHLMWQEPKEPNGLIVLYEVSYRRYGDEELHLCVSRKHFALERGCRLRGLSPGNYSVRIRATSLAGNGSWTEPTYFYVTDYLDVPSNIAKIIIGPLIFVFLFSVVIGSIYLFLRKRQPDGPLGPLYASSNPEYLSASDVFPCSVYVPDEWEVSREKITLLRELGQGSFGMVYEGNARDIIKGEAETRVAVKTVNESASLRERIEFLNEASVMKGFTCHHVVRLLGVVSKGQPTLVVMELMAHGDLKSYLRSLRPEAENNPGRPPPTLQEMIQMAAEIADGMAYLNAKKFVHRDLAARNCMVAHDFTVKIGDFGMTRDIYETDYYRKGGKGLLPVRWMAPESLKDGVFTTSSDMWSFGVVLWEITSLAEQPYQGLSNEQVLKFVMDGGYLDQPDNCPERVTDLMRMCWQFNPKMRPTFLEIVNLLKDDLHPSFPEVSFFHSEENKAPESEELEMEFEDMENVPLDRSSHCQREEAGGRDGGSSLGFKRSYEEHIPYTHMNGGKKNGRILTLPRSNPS
Delta(3,5)-Delta(2,4)-dienoyl-CoA isomerase, mitochondrial, sequence (Q13011 whole entry): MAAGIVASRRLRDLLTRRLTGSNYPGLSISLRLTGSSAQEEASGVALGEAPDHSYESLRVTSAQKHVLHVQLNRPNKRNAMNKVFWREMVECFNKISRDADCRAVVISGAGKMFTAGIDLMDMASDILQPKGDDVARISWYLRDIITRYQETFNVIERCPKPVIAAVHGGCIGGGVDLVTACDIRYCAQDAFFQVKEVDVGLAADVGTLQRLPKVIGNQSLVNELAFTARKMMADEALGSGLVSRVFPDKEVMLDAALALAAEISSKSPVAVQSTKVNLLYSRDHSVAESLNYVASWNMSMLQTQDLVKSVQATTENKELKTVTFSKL

For `COc1cc2c(Oc3ccc(NS(=O)(=O)c4ccccc4C(F)(F)F)cc3F)ccnc2cc1OCCCN1CCN(C)CC1`, the inhibition [1] was “Active”, the inhibition [2] was “Active” and the inhibition [3] was “Active”. For the same molecule, the inhibition [4] was “Active”, the inhibition [5] was “Active” and the inhibition [6] was “Active”. For the same molecule, the inhibition [7] was “Active”, the inhibition [8] was “Active” and the inhibition [9] was “Active”. For the same molecule, the inhibition [10] was “Active” and the inhibition [11] was “Active”.

For `COc1cc2c(Oc3ccc(NS(=O)(=O)c4cc(F)ccc4F)cc3F)ccnc2cc1OCCCN1CCN(C)CC1`, the “Kd(free)” value [12] was 4.455 µM, the “Kd(free)” value [13] was 2.857 µM and the “Kd(free)” value [14] was 3.75 µM. The “Kd(free)” value [15] was greater than 7.651 µM, the Activity [16] was “Toxic” and the TGI (MDA-MB-231 [17]) was “Active”. For the same molecule, the Activity (MDA-MB-231 [18]) was 14.3% and the Vd [19] was 10.2 L/kg.

With `COc1cc2c(Oc3ccc(NS(=O)(=O)c4c(F)cccc4F)cc3F)ccnc2cc1OCCCN1CCN(C)CC1` the “Kd(free)” value [12] was 7.086 µM and the “Kd(free)” value [20] was 9.237 µM.

In the case of `COc1cc2c(Oc3ccc(NS(=O)(=O)c4cc(F)ccc4F)cc3F)ccnc2cc1OCCCN1CCCC(C)C1` (stereo not given), the T/C [21] is reported as 118%, the T/C [22] is reported as 127% and the Activity [23] is reported as “Non-Toxic”. The minimal effective dose [24] was 5 mg/kg.
